The values that follow come from ChEMBL document CHEMBL5107948, “Activity-based protein profiling reveals deubiquitinase and aldehyde dehydrogenase targets of a cyanopyrrolidine probe” (RSC Med Chem, 2021).

Common to all, as to format: cell-based
Assay [1] has as its target Ubiquitin carboxyl-terminal hydrolase isozyme L1 (Homo sapiens) (UniProt P09936). Briefly: Inhibition of UCHL1 in human HEK293 cells assessed as reduction in UCHL1-Ub level using HA-Ub-VME as substrate at 0.001 to 30 uM incubated for 1 hr by immunoblotting analysis. To be noted: dose 0.001-30 µM. In short, it runs like this:
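Near-confluent HEK293 cells treated with compound in medium for 1 h at 37 °C, lysed in Tris/NP-40/CHAPS buffer with benzonase. Lysate (20 µg) reacted with HA-Ahx-Ahx-Ub-VME (0.5 µg) 15 min at room temperature, boiled 5 min at 95 °C in SDS loading buffer with BME, SDS-PAGE and immunoblot.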
(In western blotting, separated proteins are transferred to a membrane and probed.)

Assay [2] shares this target. Briefly: Binding affinity to UCHL1 in human HEK293 cells at 31 nM by TAMRA labelled pulldown based In-gel fluorescence analysis. In short, it runs like this:
(§1)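 HEK293 cells treated with ABP; lysate (150 µg) CuAAC-ligated to AzTB, precipitated, resuspended. 100 µg incubated with streptavidin magnetic beads 2 h RT, washed with 0.2% SDS/PBS, eluted by boiling 10 min at 95 °C. Eluates run on SDS-PAGE and read by TAMRA in-gel fluorescence or by immunoblot on nitrocellulose with HRP chemiluminescence.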

Assay [3] has the same target. Briefly: Binding affinity to UCHL1 in human HEK293 cells at 31 nM by TAMRA labelled pulldown based immunoblotting analysis. In short, it runs like this:
as §1

Assay [4] shares this target. As to the kind of experiment: Binding affinity to UCHL1 in human HEK293 cells assessed as fold change at 130 nM incubated for 3 to 6 hrs by LFQ-chemical proteomics analysis. The note with it: time 3-6 hrs. In short, it runs like this: (§2)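 HEK293 cells exposed to alkyne ABP or DMSO for 3, 6 or 18 h, washed, lysed in PBS/1% Triton X-100/0.1% SDS. Lysates (400 µg, biological triplicates) CuAAC-ligated to AzRB (100 µM, CuSO4 1 mM, TCEP 1 mM, TBTA 100 µM, 1 h RT). NeutrAvidin enrichment, on-bead TCEP/CAA reduction-alkylation, overnight trypsin digest at 37 °C, LC-MS/MS label-free quantification. Two-sample t-test against DMSO (n=3, permutation FDR 0.01, S0=1).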

Assay [5] addresses Aldehyde dehydrogenase family 3 member A2 (Homo sapiens) (UniProt P51648). Briefly: Binding affinity to ALDH3A2 in human HEK293 cells assessed as fold change at 130 nM incubated for 3 to 6 hrs by LFQ-chemical proteomics analysis. To be noted: time 3-6 hrs. In short, it runs like this: as §2
The target of assay [6] is T1, Glutamine amidotransferase-like class 1 domain-containing protein 3, mitochondrial (Homo sapiens) (UniProt P0DPI2).
T1 sequence (whole entry): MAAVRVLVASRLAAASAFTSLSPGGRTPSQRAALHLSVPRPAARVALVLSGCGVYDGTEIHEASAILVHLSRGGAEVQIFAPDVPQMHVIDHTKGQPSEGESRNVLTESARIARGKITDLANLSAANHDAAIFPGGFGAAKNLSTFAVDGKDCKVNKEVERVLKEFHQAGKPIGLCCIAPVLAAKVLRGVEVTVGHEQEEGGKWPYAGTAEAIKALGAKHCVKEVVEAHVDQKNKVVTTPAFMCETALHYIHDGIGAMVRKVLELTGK
As to the kind of experiment: Binding affinity to GATD3A in human HEK293 cells assessed as fold change at 30 nM incubated for 3 to 18 hrs by LFQ-chemical proteomics analysis. The note with it: time 3-18 hrs. In short, it runs like this: as §2

The next assay concerns HEK293. Briefly: Binding affinity to ALDH in human HEK293 cells assessed as fold change at 30 nM incubated for 3 to 18 hrs by LFQ-chemical proteomics analysis. To be noted: time 3-18 hrs. A digest of the protocol: as §2
Assay [7] concerns the target Ubiquitin carboxyl-terminal hydrolase isozyme L1 (Homo sapiens) (UniProt P09936). As to the kind of experiment: Inhibition of UCHL1 in human HEK293 cells at 130 to 2000 nM in presence of ABP MT16-205 by Competitive pulldown based immunoblotting analysis. The note with it: dose 130-2000 nM, DDE = dose-dependent effect. A digest of the protocol: (§3)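 Lysates AzTB-clicked, streptavidin bead pulldown (2 h RT), boiled elution, SDS-PAGE. Target detected by immunoblot: 3% BSA/TBS-T block, primary antibody 1.5 h RT or overnight at 4 °C, HRP secondary, chemiluminescence.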

Assay [8] concerns the target 4-trimethylaminobutyraldehyde dehydrogenase (Homo sapiens) (UniProt P49189). Briefly: Inhibition of ALDH9A1 in human HEK293 cells at 130 to 2000 nM in presence of ABP MT16-205 by Competitive pulldown based immunoblotting analysis. The note with it: dose 130-2000 nM, DDE = dose-dependent effect. A digest of the protocol: as §3
For assay [9], the target named is T1, Glutamine amidotransferase-like class 1 domain-containing protein 3, mitochondrial (Homo sapiens). Briefly: Binding affinity to GATD3A in human HEK293 cells at 130 to 500 nM in presence of ABP MT16-205 by LFQ-NanoLC-MS/MS analysis. The note with it: dose 130-500 nM, DDE = dose-dependent effect. In short, it runs like this:
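Competition format: HEK293 cells pre-treated 1 h with competitor or DMSO, then exposed to ABP MT16-205. Lysis in PBS/Triton/SDS buffer, AzRB click ligation, NeutrAvidin pulldown, on-bead TCEP/chloroacetamide treatment and overnight tryptic digestion. Label-free LC-MS/MS; two-sample t-test versus control (n=3, permutation FDR 0.01, S0=1).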

Calls of active or inactive are those of the source. The rule behind the calls is not given here.

Chain of Ubiquitin carboxyl-terminal hydrolase isozyme L1 (Homo sapiens) (P09936 whole entry, looked up): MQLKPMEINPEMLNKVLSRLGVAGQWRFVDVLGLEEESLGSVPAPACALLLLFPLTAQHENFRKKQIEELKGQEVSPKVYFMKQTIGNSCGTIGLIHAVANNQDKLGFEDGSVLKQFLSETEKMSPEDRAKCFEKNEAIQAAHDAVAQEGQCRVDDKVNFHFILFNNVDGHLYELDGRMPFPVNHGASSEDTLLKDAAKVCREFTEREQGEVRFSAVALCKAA
Chain of 4-trimethylaminobutyraldehyde dehydrogenase (Homo sapiens) (P49189 whole entry): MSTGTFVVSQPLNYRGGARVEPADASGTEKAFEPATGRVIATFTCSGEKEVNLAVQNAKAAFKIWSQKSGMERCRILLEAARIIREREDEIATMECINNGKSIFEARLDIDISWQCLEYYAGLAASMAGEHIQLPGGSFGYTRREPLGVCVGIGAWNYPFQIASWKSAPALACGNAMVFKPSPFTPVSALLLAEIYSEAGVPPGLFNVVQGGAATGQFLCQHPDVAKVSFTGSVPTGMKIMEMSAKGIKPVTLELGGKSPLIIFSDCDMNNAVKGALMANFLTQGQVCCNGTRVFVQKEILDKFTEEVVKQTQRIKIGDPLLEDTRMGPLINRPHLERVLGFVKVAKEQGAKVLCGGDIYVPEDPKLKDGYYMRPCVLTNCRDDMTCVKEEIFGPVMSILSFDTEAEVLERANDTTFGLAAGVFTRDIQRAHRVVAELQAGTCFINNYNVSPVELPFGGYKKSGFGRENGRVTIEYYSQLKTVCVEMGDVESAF
Chain of Aldehyde dehydrogenase family 3 member A2 (Homo sapiens) (P51648 whole entry): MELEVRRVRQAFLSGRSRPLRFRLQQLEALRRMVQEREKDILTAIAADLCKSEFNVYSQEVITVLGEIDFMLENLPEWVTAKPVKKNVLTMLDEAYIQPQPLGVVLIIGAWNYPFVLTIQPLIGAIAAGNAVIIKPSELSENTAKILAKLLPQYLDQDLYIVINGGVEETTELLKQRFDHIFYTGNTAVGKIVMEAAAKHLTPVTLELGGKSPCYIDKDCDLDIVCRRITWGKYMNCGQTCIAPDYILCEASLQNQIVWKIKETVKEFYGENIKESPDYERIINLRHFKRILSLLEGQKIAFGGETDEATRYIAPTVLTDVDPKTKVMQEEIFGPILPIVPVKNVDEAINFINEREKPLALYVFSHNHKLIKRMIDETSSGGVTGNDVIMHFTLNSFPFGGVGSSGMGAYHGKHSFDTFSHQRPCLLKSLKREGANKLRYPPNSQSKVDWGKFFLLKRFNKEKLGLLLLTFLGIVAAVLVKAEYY

As for `C#Cc1ccc(-c2cnc(NC(=O)[C@H]3CCN(C#N)C3)s2)cc1`, the inhibition result in assay [1] is “Active”. In addition, the outcome in assay [2] and in assay [3] was Active. In addition, the fold change (FC) in assay [4] is above 64; in [5], above 64; in assay [6], above 16; in the assay on HEK293, above 16.

Turning to `N#CN1CC[C@H](C(=O)Nc2ncc(-c3ccccc3)s2)C1`, the inhibition result in assay [7] and in assay [8] was “Dde” throughout. Further, the Activity entry in [9] was “Dde”.
